Test results reported in PubChem BioAssay.
The source made the active and inactive calls.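 The calls were made as follows, unless noted: active = potentiation averaged over duplicate wells exceeding buffer-only control mean by more than 3 SD; inactive = the rest.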

What was measured:
[1] = thallium flux activation in parental CHO cells, counter-screen for KCNQ1 potentiator project (AID 493006;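 active = duplicate-averaged activation above buffer control mean plus 5 SD of those controls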); conditions: parental CHO-K1 cells, FluxOR thallium flux, at 10 µM; hits give high values
How it was run: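 Assay system: Untransfected host CHO-K1 cells with FluxOR thallium dye | Probe or stimulus: Potassium/thallium depolarization pulse | Schedule: Overnight 37 °C plating, 90 min RT dye, 20 min compound | Detection: Kinetic thallium-flux fluorescence | Read-out: Max-minus-min fluorescence over baseline, percent of buffer-to-R-L3 span | Benchmarks: Low control buffer, high control R-L3 activator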

[2] = biological target: Potassium voltage-gated channel subfamily KQT member 1 (Homo sapiens) (UniProt P51787); assay: KCNQ1 potassium channel potentiators, confirmation, FluxOR thallium flux, CHO cells, duplicates (AID 493007); conditions: KCNQ1 cell line, FluxOR thallium flux fluorescence, at 10 µM; hits give high values, % of reference activator effect, buffer zero;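 as to outcome: cells depolarized by a potassium plus thallium sulfate stimulus after compound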
Chain of Potassium voltage-gated channel subfamily KQT member 1 (Homo sapiens) (P51787 whole entry, looked up): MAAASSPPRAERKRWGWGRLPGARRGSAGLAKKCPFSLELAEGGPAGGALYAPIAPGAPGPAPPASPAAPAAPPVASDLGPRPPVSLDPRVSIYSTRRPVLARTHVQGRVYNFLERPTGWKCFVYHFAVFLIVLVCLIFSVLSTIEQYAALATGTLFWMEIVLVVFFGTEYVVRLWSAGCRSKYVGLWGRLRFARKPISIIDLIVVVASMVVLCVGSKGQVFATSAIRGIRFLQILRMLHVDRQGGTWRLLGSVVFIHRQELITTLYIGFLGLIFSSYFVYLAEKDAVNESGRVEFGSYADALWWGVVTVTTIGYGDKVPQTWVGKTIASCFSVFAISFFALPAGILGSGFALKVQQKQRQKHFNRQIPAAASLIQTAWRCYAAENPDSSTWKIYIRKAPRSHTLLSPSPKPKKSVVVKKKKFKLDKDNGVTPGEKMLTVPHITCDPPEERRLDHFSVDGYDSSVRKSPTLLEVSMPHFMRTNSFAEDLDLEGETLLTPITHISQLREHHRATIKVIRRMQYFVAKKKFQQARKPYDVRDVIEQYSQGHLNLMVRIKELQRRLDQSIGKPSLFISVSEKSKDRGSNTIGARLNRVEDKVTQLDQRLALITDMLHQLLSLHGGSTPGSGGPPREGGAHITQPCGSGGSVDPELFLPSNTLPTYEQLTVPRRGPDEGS
How it was run: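 Material: KCNQ1-expressing CHO cell line; Incubation: FluxOR dye loading 90 min, compound exposure 20 min, room temperature; Detection: FluxOR Tl+ flux fluorescence, 10 s baseline plus 110 s recording; Read-out: percent activation between buffer and R-L3 responses; Control set: buffer-only wells as 0% and R-L3 activator as 100%; Replication: duplicate wells per compound.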

[3] = biological target: Potassium voltage-gated channel subfamily KQT member 2 (Rattus norvegicus) (UniProt O88943); assay: rat KCNQ2 channel potentiation, selectivity assay for KCNQ1 potentiator project, KCNQ2-CHO-K1 cells (AID 493009;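 active = mean duplicate potentiation above the buffer control mean plus 5 SD of buffer wells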;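 also: assay conditions were tuned for KCNQ1 rather than KCNQ2 modulators; signal is max minus min fluorescence divided by baseline after thallium stimulus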); conditions: FluxOR thallium flux fluorescence, at 10 µM; hits give high values, scaled: buffer 0, activator control 100
Chain of Potassium voltage-gated channel subfamily KQT member 2 (Rattus norvegicus) (O88943 whole entry, looked up): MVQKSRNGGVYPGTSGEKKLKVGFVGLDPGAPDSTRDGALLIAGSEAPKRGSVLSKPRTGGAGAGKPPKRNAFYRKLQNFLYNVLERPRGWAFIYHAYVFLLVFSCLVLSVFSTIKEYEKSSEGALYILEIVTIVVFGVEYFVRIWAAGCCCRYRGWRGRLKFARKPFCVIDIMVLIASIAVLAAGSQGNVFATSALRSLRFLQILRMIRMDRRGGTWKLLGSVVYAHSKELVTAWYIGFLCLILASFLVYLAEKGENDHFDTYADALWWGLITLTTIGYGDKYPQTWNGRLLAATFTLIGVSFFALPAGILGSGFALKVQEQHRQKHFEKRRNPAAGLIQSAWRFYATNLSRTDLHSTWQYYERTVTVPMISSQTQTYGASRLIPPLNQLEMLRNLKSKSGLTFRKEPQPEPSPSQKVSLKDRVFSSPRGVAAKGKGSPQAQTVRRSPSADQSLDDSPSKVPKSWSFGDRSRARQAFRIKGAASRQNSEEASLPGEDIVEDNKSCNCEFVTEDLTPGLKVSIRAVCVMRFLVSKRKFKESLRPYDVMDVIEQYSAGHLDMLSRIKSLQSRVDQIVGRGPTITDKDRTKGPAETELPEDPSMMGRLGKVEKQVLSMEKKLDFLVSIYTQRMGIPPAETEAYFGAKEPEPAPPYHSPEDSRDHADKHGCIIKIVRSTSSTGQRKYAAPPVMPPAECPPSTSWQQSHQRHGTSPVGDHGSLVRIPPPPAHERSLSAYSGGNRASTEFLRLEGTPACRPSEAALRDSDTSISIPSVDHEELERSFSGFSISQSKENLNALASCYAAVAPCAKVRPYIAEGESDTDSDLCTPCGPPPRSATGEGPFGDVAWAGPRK

[4] = biological target: Potassium voltage-gated channel subfamily KQT member 1 (Homo sapiens) (UniProt P51787); assay: KCNQ1 channel current potentiators, confirmation, orthogonal assay for KCNQ1 potentiator project, IonWorks patch clamp, KCNQ1-CHO cells (AID 493184;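 active = current rise at least 3 SD above the untreated control mean in each of two repeat wells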); conditions: automated patch clamp current, at 10 µM; hits give high values
How it was run: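 assay system = KCNQ1-expressing CHO cells | medium = external bath solution at pH 7.4 | probe or stimulus = 2,000 ms depolarization, -90 to +40 mV | compound dosing = 10 µM final, single point | measured by = automated voltage clamp, amphotericin B perforated patch | measure = percent current increase versus pre-compound level | replication = duplicates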

Row | SMILES | activation [1] | potentiation [2] | potentiation [3] | outcome [4] | outcome [1] | outcome [2] | outcome [3]
1 | O=c1c2ccc(Cl)cc2nc(-c2cccc(C(F)(F)F)c2)n1O | 722% (active) | 230% (active) | 756% (active) | inactive |  |  | 
2 | Cc1ccc(-c2c(C(=O)O)c3ccccc3[nH]c2=O)cc1 |  |  |  | inactive | inactive | inactive | inactive
3 | Cn1ccnc1C(OC(=O)c1ccc(Cl)cc1)C(F)(F)F (stereo not given) |  |  |  | inactive | inactive | inactive | inactive
4 | O=C(COC(=O)c1cc(S(=O)(=O)N2CCOCC2)ccc1O)NCCc1ccccc1 |  |  |  | inactive | inactive | inactive | inactive
5 | Cc1cccc(-c2nnc(NC(=O)c3ccc(Cl)cc3)o2)c1 |  | 30% (active) | 155% (active) | inactive | inactive |  | 
6 | COc1ccc(C(=O)CC(=O)C(=O)Nc2ccccc2C(F)(F)F)cc1 |  | 38.5% (active) | 147% (active) | inactive | inactive |  | 
7 | C/C(=N\NC(=O)C1COc2ccccc2O1)c1ccc(N2CCOCC2)cc1 (stereo not given) |  |  |  | inactive | inactive | inactive | inactive
8 | O=C(NCc1cccc(Cl)c1)c1cccc(OC2CCN(C(=O)C3CC3)CC2)c1 |  |  |  | inactive | inactive | inactive | inactive
9 | CC(O)Cc1cn([C@@H](CCCCN)C(=O)N2CCNCC2)nn1 (stereo not given in full) |  |  |  | inactive | inactive | inactive | inactive
10 | Cn1c(=O)c2c3c(sc2n2c(SCC(N)=O)nnc12)CC(C(C)(C)C)CC3 (stereo not given) |  |  |  | inactive | inactive | inactive | inactive
11 | CCCCN(CCCC)C(=S)NC(=O)C(C)(C)C |  |  |  | inactive | inactive | inactive | inactive
12 | O=C(NC(=S)Nc1nc(-c2ccccc2)cs1)c1ccco1 |  | 48.5% (active) |  | inactive | inactive |  | inactive
13 | CCOC(=O)c1[nH]c(C=O)c(C(=O)OCC)c1C |  |  |  | inactive | inactive | inactive | inactive
14 | O=c1c(O)c(-c2cccs2)oc2ccccc12 | 290% (active) | 115% (active) | 289% (active) | inactive |  |  | 
15 | CCCCC/C=N\NC(=O)Cc1ccc([N+](=O)[O-])cc1 |  |  |  | inactive | inactive | inactive | inactive
16 | S=c1[nH]nc(-c2ccc(Cl)cc2Cl)n1-c1ccc(Cl)cc1 | 154% (active) | 43% (active) | 167% (active) | inactive |  |  | 
17 | CCOc1ccc(N2CC(C(=O)Nc3cc(Cl)ccc3-n3cncn3)CC2=O)cc1 (stereo not given) |  |  |  | inactive | inactive | inactive | inactive
18 | CN(C)c1ccc(C(=O)Nc2nnc(C3=COCCO3)o2)cc1 |  |  |  | inactive | inactive | inactive | inactive
19 | S=c1[nH]nc(CSc2nc3ccccc3s2)n1C1CCCCC1 | 142% (active) | 31% (active) | 147% (active) | inactive |  |  | 
20 | COc1ccc(-c2nc(CS(=O)CC(=O)NC3CCCC3)c(C)o2)cc1OC (stereo not given) | 168% (active) | 85% (active) | 244% (active) | inactive |  |  | 
21 | Cc1nn(CC(=O)NC(C)c2ccccc2)c(=O)c2ccccc12 (stereo not given) | 150% (active) | 85.5% (active) | 172% (active) | inactive |  |  | 
22 | CCOC(=O)c1sc(NN=C(C(=O)OC)C(=O)OC)c(C(=O)OCC)c1C | 185% (active) | 74.5% (active) | 208% (active) | inactive |  |  | 
23 | O=S(=O)(NC(=S)NC1CCCCC1)c1ccc(Cl)cc1 | 191% (active) | 56.5% (active) | 199% (active) | inactive |  |  | 
24 | O=C(NC(=S)Nc1ccc2c(c1)OCCO2)c1ccco1 | 206% (active) | 108% (active) | 260% (active) | inactive |  |  | 
25 | CCOC(=O)c1c(NC(=S)NCc2ccccc2)sc2c1CCN(C(=O)OCC)C2 |  |  |  | inactive | inactive | inactive | inactive
26 | O=c1[nH]sc2ccccc12 |  |  |  | inactive | inactive | inactive | inactive
27 | COCCN(CCOC)Cc1cc(=O)oc2cc3c(cc12)CCC3 | 145% (active) | 45.5% (active) |  | inactive |  |  | inactive
28 | CC1=CC(=O)C(C(C)C)=CC1=NC(=O)c1ccc(C)cc1 |  |  |  | inactive | inactive | inactive | inactive
29 | Cc1cccc(Nc2ccccc2C(=O)OCC(=O)N(C)C2CCS(=O)(=O)C2)c1C (stereo not given) |  |  |  | inactive | inactive | inactive | inactive
30 | CCOC(=O)c1sc2ncnc(NCC(c3cccs3)N(C)C)c2c1C (stereo not given) | 255% (active) | 87% (active) | 263% (active) | inactive |  |  | 
